According to ChEMBL document CHEMBL1128472, “Reversible inhibitors of the gastric (H+/K+)-ATPase. 5. Substituted 2,4-diaminoquinazolines and thienopyrimidines” (J Med Chem, 1995):

Assays:
[1] = biological target: Potassium-transporting ATPase (Sus scrofa, UniProt P19156); assay: Inhibition of K+ stimulated gastric ATPase activity; assay type: tissue-based, Stomach
Method in brief: (§1)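 K+-stimulated ATPase activity measured in a lyophilized gastric vesicle preparation at pH 7; enzyme concentration estimated at around 2 nM from 32P-ATP binding.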

[2] = biological target: T1, Potassium-transporting ATPase (Rattus norvegicus) (UniProt P09626+P18598); assay: Inhibition of pentagastrin stimulated gastric acid secretion in anesthetized rat at 10 uM/kg; assay type: functional; settings: Stomach; 10 umol/kg
Method in brief: (§2)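 Anaesthetized rat with lumen-perfused stomach; acid secretion induced by pentagastrin; compound given intravenously; inhibition of acid output recorded.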

[3] = biological target: T2, Potassium-transporting ATPase (Sus scrofa) (UniProt P18434+P19156); assay: Inhibition of K+ stimulated gastric ATPase activity at 100 uM[…]; assay type: tissue-based; settings: Stomach
Rattus norvegicus [4] = assay: Inhibition of pentagastrin stimulated gastric acid secretion in anesthetized rat at 10 uM/kg, on iv administration of the compound.; assay type: functional, Stomach; method in brief: as §2
Canis familiaris [5] = assay: % inhibition of Histamine-stimulated gastric acid secretion in Heidenhain pouch dog at 4 uM/kg, on peroral administration of the compound.; assay type: functional, Canis lupus familiaris, Stomach
Method in brief: (§3)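 Heidenhain pouch dogs with histamine-stimulated acid secretion; compound given orally as a dry powder in a hard gelatin capsule; inhibition of acid secretion measured.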

Canis familiaris [6] = assay: % inhibition of Histamine-stimulated gastric acid secretion in Heidenhain pouch dog at1uM/kg, on iv administration of the compound.; assay type: functional, Canis lupus familiaris, Stomach
[7] = biological target: T1, Potassium-transporting ATPase (Rattus norvegicus); assay: Inhibition of pentagastrin stimulated gastric acid secretion in anesthetized rat 10 uM/kg, on iv administration of the compound.; assay type: functional, organism-based; settings: Stomach; method in brief: as §2
Canis familiaris [8] = assay: Histamine-stimulated gastric acid secretion in Heidenhain pouch dog at 1uM/Kg, on iv administration of the compound; assay type: functional, Canis lupus familiaris, Stomach
Canis familiaris [9] = assay: Histamine-stimulated gastric acid secretion in Heidenhain pouch dog at 4uM/Kg, on oral administration of the compound
Rattus norvegicus [10] = assay: Inhibition of pentagastrin stimulated gastric acid secretion in anesthetized rat on 10 uM/kg, iv administration of the compound.; assay type: functional, Stomach; method in brief: as §2
Canis familiaris [11] = assay: % inhibition of Histamine-stimulated gastric acid secretion in Heidenhain pouch dog at 1 uM/kg, on peroral administration of the compound.; assay type: functional, Canis lupus familiaris, Stomach; settings: in the assay text read “on iv administration” for “on peroral administration”
Canis familiaris [12] = assay: % inhibition of Histamine-stimulated gastric acid secretion in Heidenhain pouch dog 1 uM/kg, on iv administration of the compound.; assay type: functional, Canis lupus familiaris, Stomach
Canis familiaris [13] = assay: % inhibition of Histamine-stimulated gastric acid secretion in Heidenhain pouch dog 4 uM/kg, on peroral administration of the compound.; assay type: functional, Canis lupus familiaris, Stomach; method in brief: as §3
Rattus norvegicus [14] = assay: Inhibition of pentagastrin stimulated gastric acid secretion in anesthetized rat on iv administration of the compound.; assay type: functional; settings: Stomach; method in brief: as §2
Canis familiaris [15] = assay: % inhibition of Histamine-stimulated gastric acid secretion in Heidenhain pouch dog at 1 uM/kg; assay type: functional, Canis lupus familiaris, Stomach
Canis familiaris [16] = assay: % inhibition of Histamine-stimulated gastric acid secretion in Heidenhain pouch dog at 4 uM/kg; assay type: functional, Canis lupus familiaris, Stomach
Canis familiaris [17] = assay: % inhibition of Histamine-stimulated gastric acid secretion in Heidenhain pouch dog at 1 umol/kg on iv administration of the compound.; assay type: functional; settings: Canis lupus familiaris, Stomach
[18] = biological target: T2, Potassium-transporting ATPase (Sus scrofa); assay: Inhibition of K+ stimulated gastric ATPase activity at 100 uM; assay type: tissue-based; settings: Stomach; method in brief: as §1
Rattus norvegicus [19] = assay: Inhibition of pentagastrin stimulated gastric acid secretion in anesthetized rat at 10 uM, on iv administration of the compound.; assay type: functional, Stomach; method in brief: as §2

Potassium-transporting ATPase, sequence (P18434 whole entry): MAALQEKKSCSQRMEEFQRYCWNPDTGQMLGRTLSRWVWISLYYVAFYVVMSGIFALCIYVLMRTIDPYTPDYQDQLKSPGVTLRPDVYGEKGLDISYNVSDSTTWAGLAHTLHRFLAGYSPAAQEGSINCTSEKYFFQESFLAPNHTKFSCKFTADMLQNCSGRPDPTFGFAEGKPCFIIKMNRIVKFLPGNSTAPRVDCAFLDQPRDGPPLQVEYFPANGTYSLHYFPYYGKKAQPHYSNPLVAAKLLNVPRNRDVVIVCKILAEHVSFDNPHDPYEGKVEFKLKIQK
Potassium-transporting ATPase, sequence (P19156 whole entry): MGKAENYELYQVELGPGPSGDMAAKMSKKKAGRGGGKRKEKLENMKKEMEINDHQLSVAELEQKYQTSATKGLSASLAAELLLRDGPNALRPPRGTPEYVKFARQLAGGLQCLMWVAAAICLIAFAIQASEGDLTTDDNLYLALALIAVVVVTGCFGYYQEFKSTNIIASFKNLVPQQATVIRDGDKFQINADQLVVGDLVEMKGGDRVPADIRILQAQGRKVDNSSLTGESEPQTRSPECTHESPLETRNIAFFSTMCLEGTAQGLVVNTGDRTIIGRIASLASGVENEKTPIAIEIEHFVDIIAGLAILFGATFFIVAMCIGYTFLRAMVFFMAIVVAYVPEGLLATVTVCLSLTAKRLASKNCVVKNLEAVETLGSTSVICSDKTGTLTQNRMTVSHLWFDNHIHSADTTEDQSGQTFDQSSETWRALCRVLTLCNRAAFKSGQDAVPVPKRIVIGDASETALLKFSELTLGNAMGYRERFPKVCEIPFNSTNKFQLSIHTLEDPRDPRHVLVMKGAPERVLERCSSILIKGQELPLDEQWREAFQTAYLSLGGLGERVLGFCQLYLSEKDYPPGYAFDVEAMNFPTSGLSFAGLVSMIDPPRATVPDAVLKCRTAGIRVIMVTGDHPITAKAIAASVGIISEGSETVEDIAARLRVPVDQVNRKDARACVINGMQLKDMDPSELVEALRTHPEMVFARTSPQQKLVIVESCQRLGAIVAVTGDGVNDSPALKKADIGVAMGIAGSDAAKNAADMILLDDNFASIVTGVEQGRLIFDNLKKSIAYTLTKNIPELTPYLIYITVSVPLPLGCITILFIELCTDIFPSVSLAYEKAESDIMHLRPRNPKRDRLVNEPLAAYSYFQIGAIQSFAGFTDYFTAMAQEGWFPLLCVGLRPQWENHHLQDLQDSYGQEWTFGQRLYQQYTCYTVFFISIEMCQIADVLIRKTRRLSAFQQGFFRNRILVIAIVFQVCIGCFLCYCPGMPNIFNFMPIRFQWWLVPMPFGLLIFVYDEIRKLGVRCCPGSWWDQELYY

## Cc1ccccc1Nc1nc(NCCc2ccccc2)nc2ccccc12
[1]
  IC50: 0.81 µM
[2]
  inhibition: 31%

## Cc1ccccc1Nc1nc(N(C)c2ccccc2)c2cc(O)ccc2n1
[1]
  IC50: 0.024 µM

## Cc1ccccc1Nc1nc(N(C)c2ccccc2C)c2ccccc2n1
[1]
  IC50: 0.046 µM
[2]
  inhibition: 90%

## Cc1ccccc1Nc1nc(Nc2ccccc2)c2ccsc2n1
[3]
  inhibition: 27%

## Cc1ccccc1Nc1nc(N2CCCC2)nc2ccccc12
[1]
  IC50: 2.26 µM
[2]
  inhibition: 17%

## Cc1ccccc1Nc1nc(N(C)c2ccccc2C)nc2ccccc12
[1]
  IC50: 2 µM
[2]
  inhibition: 27%

## CNc1nc2c(C)cccc2c2c1CCN2c1ccccc1C
[1]
  IC50: 0.18 µM

## CN(c1ccccc1)c1nc(N)nc2ccccc12
[1]
  IC50: 3.3 µM
[2]
  inhibition: 17%

## Cc1cc(F)ccc1Nc1nc(N(C)c2ccccc2)c2cccc(F)c2n1
[1]
  IC50: 0.14 µM

## Cc1ccccc1Nc1nc(N(C)c2ccccc2)c2cccc(O)c2n1
[1]
  IC50: 0.26 µM

## COc1cccc2c(Nc3ccccc3C)nc(NCCc3ccccc3)nc12
[1]
  IC50: 3.2 µM

## COc1cccc2c(Nc3ccccc3C)nc(N3CCCC3)nc12
[1]
  IC50: 30 µM
[2]
  inhibition: 31%

## COc1ccc(Nc2nc(N(C)c3ccccc3)c3sccc3n2)c(C)c1
[1]
  IC50: 0.34 µM

## CCNc1nc(Nc2ccccc2C)c2ccccc2n1
[1]
  IC50: 1.39 µM

## COc1cccc2c(Nc3ccccc3C)nc(NCc3ccccc3)nc12
[1]
  IC50: 2 µM

## Cc1cc(F)ccc1Nc1nc(N(C)c2ccccc2)c2sccc2n1
[1]
  IC50: 0.034 µM
Rattus norvegicus [4]
  Inhibition: 49%

## Cc1ccccc1Nc1nc(N(C)c2ccccc2)c2ccccc2n1
[1]
  IC50: 0.022 µM
[2]
  inhibition: 79%
Canis familiaris [5]
  Inhibition: 0%
Canis familiaris [6]
  Inhibition: 74%

## Cc1ccccc1Nc1nc(N(C)c2ccccc2)c2ccsc2n1
[1]
  IC50: 0.51 µM

## Cc1cc(F)ccc1Nc1nc(N(C)c2ccccc2)c2cc(OCCN(C)C)ccc2n1
[1]
  IC50: 1.3 µM

## Cc1ccccc1Nc1nc(Nc2ccccc2C)c2ccccc2n1
[1]
  IC50: 0.6 µM

## COc1ccc2nc(Nc3ccccc3C)nc(N(C)c3ccccc3)c2c1
[7]
  inhibition: 46%
[1]
  IC50: 0.51 µM

## Cc1cc(F)ccc1Nc1nc(N(C)c2ccccc2)c2cc(OCCCN(C)C)ccc2n1
[1]
  IC50: 1.1 µM

## COc1cccc2c(Nc3ccccc3C)nc(N(C)C)nc12
[1]
  IC50: 16 µM
[2]
  inhibition: 37%

## COc1cccc2c(Nc3ccccc3C)nc(Nc3ccccc3C)nc12
[1]
  IC50: 2.5 µM

## Cc1ccccc1Nc1nc(Nc2ccccc2)c2ccccc2n1
[1]
  IC50: 0.94 µM

## COc1cccc2c(N(C)c3ccccc3)nc(N(C)c3ccccc3)nc12
[1]
  IC50: 0.074 µM

## CCCC(=O)c1cnc2c(OC)cccc2c1Nc1ccccc1C
Canis familiaris [8]
  ED50: 0.26 µmol/kg
Canis familiaris [9]
  ED50: 1.6 µmol/kg

## COc1cccc2c(Nc3ccccc3C)nc(NCc3ccco3)nc12
[1]
  IC50: 1.9 µM

## Cc1cc(F)ccc1Nc1nc(N(C)c2ccccc2)c2cccc(O)c2n1
[1]
  IC50: 0.17 µM

## CCOC(=O)COc1cccc2c(N(C)c3ccccc3)nc(Nc3ccc(F)cc3C)nc12
[1]
  IC50: 0.13 µM
Rattus norvegicus [10]
  Inhibition: 39%

## CNc1nc(Nc2ccccc2C)c2cccc(OC)c2n1
[1]
  IC50: 0.64 µM
[2]
  inhibition: 19%

## Cc1ccccc1Nc1nc(N(C)c2ccccc2)c2sccc2n1
Canis familiaris [11]
  Inhibition: 84%
[1]
  IC50: 0.019 µM
Canis familiaris [5]
  Inhibition: 12%
Rattus norvegicus [4]
  Inhibition: 50%

## Cc1ccccc1Nc1nc(N(C)c2ccccc2)c2cccc(OCCCN(C)C)c2n1
Canis familiaris [12]
  Inhibition: 18%
Canis familiaris [13]
  Inhibition: 25%
[7]
  inhibition: 49%
[1]
  IC50: 0.021 µM

## COc1ccc(N(C)c2nc(Nc3ccccc3C)nc3ccccc23)cc1
[1]
  IC50: 0.034 µM
[2]
  inhibition: 60%
Canis familiaris [5]
  Inhibition: 12%

## COc1ccc2nc(Nc3ccc(F)cc3C)nc(N(C)c3ccccc3)c2c1
[1]
  IC50: 0.25 µM
Rattus norvegicus [10]
  Inhibition: 27%

## COc1cccc2c(N(C)c3ccccc3C)nc(Nc3ccc(F)cc3C)nc12
[1]
  IC50: 0.095 µM

## CN(c1ccccc1)c1nc(Nc2ccccc2)nc2ccccc12
[1]
  IC50: 0.065 µM
Rattus norvegicus [14]
  ED50: 2.35 µmol/kg

## COc1cccc2c(N(C)c3ccccc3C)nc(Nc3ccccc3C)nc12
[7]
  inhibition: 93%
[1]
  IC50: 0.1 µM

## Cc1cc(F)ccc1Nc1nc(N(C)c2ccccc2)c2cc(OCCCN3CCOCC3)ccc2n1
[7]
  inhibition: 5%
[1]
  IC50: 0.37 µM

## CCN(c1ccccc1)c1nc(Nc2ccccc2C)nc2ccccc12
[1]
  IC50: 0.32 µM
[2]
  inhibition: 59%

## Cc1cc(F)ccc1Nc1nc(N(C)c2ccccc2)c2ccccc2n1
Canis familiaris [12]
  Inhibition: 79%
Canis familiaris [13]
  Inhibition: 0%
[1]
  IC50: 0.021 µM
Rattus norvegicus [14]
  ED50: 1.94 µmol/kg

## Cc1ccccc1Nc1nc(Nc2ccccc2C)c2ccsc2n1
[3]
  inhibition: 27%

## CN(c1ccccc1)c1nc(N(C)c2ccccc2)c2ccsc2n1
[1]
  IC50: 1.3 µM
Rattus norvegicus [4]
  Inhibition: 14%

## Cc1cc(F)ccc1Nc1nc(N(C)c2ccccc2)c2cccc(OCCO)c2n1
[1]
  IC50: 0.1 µM

## Cc1cc(F)ccc1Nc1nc(N(C)c2ccccc2)c2ccsc2n1
[1]
  IC50: 0.13 µM

## COc1ccc(N(C)c2nc(Nc3ccccc3C)[n+](C)c3ccccc23)cc1
[1]
  IC50: 0.028 µM

## Cc1cc(O)ccc1Nc1nc(N(C)c2ccccc2)c2ccccc2n1
[7]
  inhibition: 23%
[1]
  IC50: 1.07 µM

## CN(c1ccccc1)c1nc(N(C)c2ccccc2)c2ccccc2n1
[1]
  IC50: 0.067 µM
Rattus norvegicus [14]
  ED50: 2.81 µmol/kg
Canis familiaris [5]
  Inhibition: 2%
Canis familiaris [6]
  Inhibition: 73%

## CN/C(=N\CCSCc1nc[nH]c1C)NC#N [CIMETIDINE]
Canis familiaris [8]
  ED50: 1.7 µmol/kg
Canis familiaris [9]
  ED50: 8.5 µmol/kg

## Cc1cc(Cl)ccc1Nc1nc(N(C)c2ccccc2)c2ccccc2n1
[7]
  inhibition: 31%
[1]
  IC50: 0.041 µM

## COc1cccc2c(N(C)c3ccccc3)nc(Nc3ccc(F)cc3C)nc12
Canis familiaris [12]
  Inhibition: 96%
Canis familiaris [13]
  Inhibition: 32%
[7]
  inhibition: 94%
[1]
  IC50: 0.032 µM

## Cc1cc(F)ccc1Nc1nc2c(C)cccc2c2c1CCN2c1ccccc1C
[1]
  IC50: 0.13 µM

## Cc1ccccc1Nc1nc(N)nc2ccccc12
[1]
  IC50: 1.32 µM
Rattus norvegicus [14]
  ED50: 48 µmol/kg

## Cc1ccccc1Nc1nc(N(C)c2ccc(F)cc2)c2ccccc2n1
[1]
  IC50: 0.12 µM
Rattus norvegicus [4]
  Inhibition: 62%

## Cc1cc(F)ccc1Nc1nc(N(C)c2ccccc2)c2cccc(OCCCN3CCOCC3)c2n1
Canis familiaris [13]
  Inhibition: 0%
[7]
  inhibition: 73%
[1]
  IC50: 0.05 µM

## COc1cccc2c(Nc3ccccc3C)nc(NCc3nccs3)nc12
[1]
  IC50: 3.8 µM
[2]
  inhibition: 33%

## Cc1ccccc1Nc1nc(N)nc2c(C)cccc12
[1]
  IC50: 0.24 µM
[2]
  inhibition: 48%

## Cc1ccccc1Nc1nc(N(C)c2ccccc2)c2cccc(OCCO)c2n1
Canis familiaris [12]
  Inhibition: 73%
Canis familiaris [13]
  Inhibition: 8%
[7]
  inhibition: 93%
[1]
  IC50: 0.035 µM

## Cc1cc(F)ccc1Nc1nc(N(C)c2ccccc2)c2cccc(OCCCN(C)C)c2n1
Canis familiaris [13]
  Inhibition: 0%
[7]
  inhibition: 68%
[1]
  IC50: 0.036 µM

## COc1cccc2c(N(C)c3ccccc3)nc(Nc3ccccc3C)nc12
Canis familiaris [15]
  Inhibition: 79%
[1]
  IC50: 0.042 µM
Rattus norvegicus [14]
  ED50: 1.39 µmol/kg
Canis familiaris [16]
  Inhibition: 44%

## COc1cccc2c(Nc3ccccc3C)nc(N)nc12
Canis familiaris [17]
  inhibition in vivo at 1 µmol/kg: 39%
[1]
  IC50: 0.08 µM
Rattus norvegicus [14]
  ED50: 7.11 µmol/kg
Canis familiaris [5]
  Inhibition: 0%

## Cc1ccccc1Nc1nc(N(C)c2ccc(O)cc2)c2ccccc2n1
[1]
  IC50: 0.019 µM

## Cc1ccccc1Nc1ncnc2ccccc12
[18]
  inhibition: 28%
Rattus norvegicus [19]
  Inhibition: 9%

## Cc1ccccc1Nc1nc(NCCO)nc2ccccc12
[1]
  IC50: 4.6 µM
[2]
  inhibition: 21%

## Cc1ccccc1Nc1nc(NCc2ccccc2)nc2ccccc12
[1]
  IC50: 0.51 µM

## COc1cccc2c(N(C)c3ccccc3)nc(N)nc12
[1]
  IC50: 1.2 µM
[2]
  inhibition: 13%

## CN(c1ccccc1)c1nc(N(C)c2ccccc2)c2sccc2n1
[1]
  IC50: 0.3 µM

## Cc1cc(F)ccc1Nc1nc(N(C)c2ccccc2)c2cc(O)ccc2n1
Canis familiaris [12]
  Inhibition: 97%
Canis familiaris [13]
  Inhibition: 0%
[1]
  IC50: 0.018 µM
Rattus norvegicus [14]
  ED50: 1.5 µmol/kg

## COc1cccc2c(Nc3ccccc3C)nc(N(C)c3ccccc3)nc12
[1]
  IC50: 0.59 µM
[2]
  inhibition: 37%

## COc1ccc(Nc2nc(N(C)c3ccccc3)c3ccccc3n2)c(C)c1
[1]
  IC50: 0.36 µM

## COc1cccc2c(Nc3ccccc3C)ncnc12
[1]
  IC50: 11.6 µM
[2]
  inhibition: 30%
